Measurements published in the M2OR odorant receptor database.
Where a chain is given by its changes, count along the chain named.

Key:
Conditions in all cases: stereoisomer not certain
OR2C3 (Homo sapiens) = molecular target: T1, OR2C3 (Homo sapiens) (UniProt Q8N628)
T1 sequence (whole entry): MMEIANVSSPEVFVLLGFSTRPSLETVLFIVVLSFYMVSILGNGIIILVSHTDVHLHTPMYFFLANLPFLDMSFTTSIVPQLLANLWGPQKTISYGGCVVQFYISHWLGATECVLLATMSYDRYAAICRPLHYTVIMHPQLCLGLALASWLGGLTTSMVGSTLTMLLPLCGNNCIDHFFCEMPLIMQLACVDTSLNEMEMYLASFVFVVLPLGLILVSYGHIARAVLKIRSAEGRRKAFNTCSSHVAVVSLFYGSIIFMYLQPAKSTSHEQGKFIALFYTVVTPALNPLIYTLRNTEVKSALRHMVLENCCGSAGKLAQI
Method in brief: (§1)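 Each receptor–molecule pair is labelled responsive or non-responsive (inactive) according to whether the original authors judged the measured signal statistically different from baseline. The data were taken from the main text and supplementary material of published papers and checked for typos and inconsistencies. Assay methods differed by source, with transient luciferase assays in mammalian cell lines being common.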

OR2D2 (Homo sapiens) = molecular target: T2, OR2D2 (Homo sapiens) (UniProt Q9H210)
T2 sequence (whole entry): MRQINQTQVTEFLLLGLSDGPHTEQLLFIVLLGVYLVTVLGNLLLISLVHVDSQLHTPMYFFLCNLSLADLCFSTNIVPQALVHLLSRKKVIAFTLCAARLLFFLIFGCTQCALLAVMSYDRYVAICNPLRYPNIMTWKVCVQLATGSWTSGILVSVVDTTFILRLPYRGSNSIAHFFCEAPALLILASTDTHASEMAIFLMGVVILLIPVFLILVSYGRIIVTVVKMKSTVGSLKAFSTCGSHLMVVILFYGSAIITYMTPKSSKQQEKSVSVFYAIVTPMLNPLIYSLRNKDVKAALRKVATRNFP
Method in brief: as §1

OR2D3 (Homo sapiens) = molecular target: T3, OR2D3 (Homo sapiens) (UniProt Q8NGH3)
T3 sequence (whole entry): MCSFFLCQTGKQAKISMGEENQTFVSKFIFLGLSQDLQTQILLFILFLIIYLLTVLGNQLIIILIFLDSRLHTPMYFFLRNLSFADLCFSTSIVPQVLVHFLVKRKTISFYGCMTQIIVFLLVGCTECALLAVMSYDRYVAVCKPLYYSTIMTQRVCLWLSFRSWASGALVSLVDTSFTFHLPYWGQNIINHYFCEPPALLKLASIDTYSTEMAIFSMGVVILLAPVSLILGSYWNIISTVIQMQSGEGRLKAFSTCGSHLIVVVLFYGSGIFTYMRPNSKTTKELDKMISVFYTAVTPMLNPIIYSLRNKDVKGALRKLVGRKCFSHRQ
Method in brief: as §1

OR2F1 (Homo sapiens) = molecular target: T4, OR2F1 (Homo sapiens) (UniProt Q13607)
T4 sequence (whole entry): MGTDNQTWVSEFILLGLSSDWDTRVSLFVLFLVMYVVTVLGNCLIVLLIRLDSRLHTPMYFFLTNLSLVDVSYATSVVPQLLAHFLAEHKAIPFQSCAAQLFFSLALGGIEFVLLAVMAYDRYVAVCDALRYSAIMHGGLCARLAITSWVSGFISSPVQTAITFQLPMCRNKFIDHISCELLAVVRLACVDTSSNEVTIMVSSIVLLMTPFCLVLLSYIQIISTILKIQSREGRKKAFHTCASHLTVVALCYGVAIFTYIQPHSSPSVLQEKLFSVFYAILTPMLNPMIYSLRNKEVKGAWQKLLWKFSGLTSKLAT
Method in brief: as §1

OR2F2 (Homo sapiens) = molecular target: T5, OR2F2 (Homo sapiens) (UniProt O95006)
T5 sequence (whole entry): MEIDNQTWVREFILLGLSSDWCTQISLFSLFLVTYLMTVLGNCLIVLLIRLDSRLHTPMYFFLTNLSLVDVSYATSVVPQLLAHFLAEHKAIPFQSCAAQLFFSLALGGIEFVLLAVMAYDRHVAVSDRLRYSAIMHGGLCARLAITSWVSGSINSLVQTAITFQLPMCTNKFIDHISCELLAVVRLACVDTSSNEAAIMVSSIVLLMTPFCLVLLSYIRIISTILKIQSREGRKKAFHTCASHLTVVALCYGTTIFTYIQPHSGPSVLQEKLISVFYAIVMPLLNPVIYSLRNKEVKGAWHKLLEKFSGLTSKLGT
Method in brief: as §1

OR2G2 (Homo sapiens) = molecular target: T6, OR2G2 (Homo sapiens) (UniProt Q8NGZ5)
T6 sequence (whole entry): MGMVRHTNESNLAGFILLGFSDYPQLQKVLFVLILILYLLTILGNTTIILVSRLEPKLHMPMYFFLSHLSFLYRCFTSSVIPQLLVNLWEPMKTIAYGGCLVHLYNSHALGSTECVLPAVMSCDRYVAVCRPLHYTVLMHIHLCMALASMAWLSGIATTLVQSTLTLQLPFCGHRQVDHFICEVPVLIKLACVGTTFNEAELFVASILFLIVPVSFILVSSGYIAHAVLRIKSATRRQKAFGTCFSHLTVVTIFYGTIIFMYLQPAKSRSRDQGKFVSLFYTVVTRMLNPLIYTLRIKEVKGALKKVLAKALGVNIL
Method in brief: as §1

OR2G3 (Homo sapiens) = molecular target: T7, OR2G3 (Homo sapiens) (UniProt Q8NGZ4)
T7 sequence (whole entry): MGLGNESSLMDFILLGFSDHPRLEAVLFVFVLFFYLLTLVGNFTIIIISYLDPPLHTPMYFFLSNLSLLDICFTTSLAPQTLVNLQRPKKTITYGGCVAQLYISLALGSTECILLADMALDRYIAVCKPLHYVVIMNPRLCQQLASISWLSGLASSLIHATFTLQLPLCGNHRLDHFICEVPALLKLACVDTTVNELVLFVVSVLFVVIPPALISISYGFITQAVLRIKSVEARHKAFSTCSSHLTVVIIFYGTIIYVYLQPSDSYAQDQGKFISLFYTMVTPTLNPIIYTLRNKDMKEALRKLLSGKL
Method in brief: as §1

OR2G6 (Homo sapiens) = molecular target: T8, OR2G6 (Homo sapiens) (UniProt Q5TZ20)
T8 sequence (whole entry): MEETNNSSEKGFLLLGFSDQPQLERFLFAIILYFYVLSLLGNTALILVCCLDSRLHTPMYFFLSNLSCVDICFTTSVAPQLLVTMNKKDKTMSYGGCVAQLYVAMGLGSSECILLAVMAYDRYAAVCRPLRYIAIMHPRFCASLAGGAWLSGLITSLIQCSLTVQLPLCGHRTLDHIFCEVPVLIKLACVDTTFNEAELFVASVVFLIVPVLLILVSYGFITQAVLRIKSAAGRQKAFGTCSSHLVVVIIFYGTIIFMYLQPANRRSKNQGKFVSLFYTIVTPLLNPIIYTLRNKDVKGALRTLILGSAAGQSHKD
Method in brief: as §1

OR2H1 (Homo sapiens) = molecular target: T9, OR2H1 (Homo sapiens) (UniProt Q9GZK4)
T9 sequence (whole entry): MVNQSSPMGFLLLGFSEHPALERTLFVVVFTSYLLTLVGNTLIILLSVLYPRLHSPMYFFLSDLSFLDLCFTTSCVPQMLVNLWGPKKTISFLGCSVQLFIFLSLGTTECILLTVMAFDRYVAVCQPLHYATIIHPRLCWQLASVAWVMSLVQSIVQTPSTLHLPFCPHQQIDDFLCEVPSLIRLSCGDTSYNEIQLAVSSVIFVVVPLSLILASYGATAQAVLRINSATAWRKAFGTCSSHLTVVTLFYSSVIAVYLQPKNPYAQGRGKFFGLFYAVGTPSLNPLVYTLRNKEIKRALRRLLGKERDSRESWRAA
Method in brief: as §1

OR2H2 (Homo sapiens) = molecular target: T10, OR2H2 (Homo sapiens) (UniProt O95918)
T10 sequence (whole entry): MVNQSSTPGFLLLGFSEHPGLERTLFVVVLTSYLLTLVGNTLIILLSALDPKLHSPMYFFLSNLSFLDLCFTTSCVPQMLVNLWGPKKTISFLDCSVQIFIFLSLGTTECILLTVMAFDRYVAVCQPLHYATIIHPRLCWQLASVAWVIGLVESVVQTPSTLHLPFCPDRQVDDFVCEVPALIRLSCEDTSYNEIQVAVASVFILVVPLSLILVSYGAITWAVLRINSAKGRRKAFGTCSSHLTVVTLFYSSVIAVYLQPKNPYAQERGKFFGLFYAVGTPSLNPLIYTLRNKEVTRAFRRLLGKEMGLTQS
Method in brief: as §1

OR2C1 [1] = test system: OR2C1
Method in brief: as §1
Target sequence in this assay (as listed by the source): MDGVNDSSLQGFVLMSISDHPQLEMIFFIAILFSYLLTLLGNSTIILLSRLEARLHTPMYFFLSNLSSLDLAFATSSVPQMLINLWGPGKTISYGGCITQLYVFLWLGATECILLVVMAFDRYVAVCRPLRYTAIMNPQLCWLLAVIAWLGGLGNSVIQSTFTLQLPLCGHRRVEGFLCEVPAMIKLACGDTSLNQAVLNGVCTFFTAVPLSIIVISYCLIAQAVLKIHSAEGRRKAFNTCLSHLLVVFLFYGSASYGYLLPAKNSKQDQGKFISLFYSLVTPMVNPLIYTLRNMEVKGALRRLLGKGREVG

OR2C1 [2] = test system: OR2C1; remark: listed apart in the source
Method in brief: as §1
Target sequence in this assay (as listed by the source): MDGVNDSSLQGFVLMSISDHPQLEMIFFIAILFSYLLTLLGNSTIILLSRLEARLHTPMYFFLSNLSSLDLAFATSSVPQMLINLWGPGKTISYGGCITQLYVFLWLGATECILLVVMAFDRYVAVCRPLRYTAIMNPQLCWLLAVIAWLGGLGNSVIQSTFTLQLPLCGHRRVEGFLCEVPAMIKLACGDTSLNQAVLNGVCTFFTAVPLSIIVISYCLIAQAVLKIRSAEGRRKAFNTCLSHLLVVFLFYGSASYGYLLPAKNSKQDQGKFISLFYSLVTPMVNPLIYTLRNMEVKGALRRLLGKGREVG

OR2C1 [3] = test system: T11, OR2C1; remark: listed apart in the source
T11 sequence (whole entry): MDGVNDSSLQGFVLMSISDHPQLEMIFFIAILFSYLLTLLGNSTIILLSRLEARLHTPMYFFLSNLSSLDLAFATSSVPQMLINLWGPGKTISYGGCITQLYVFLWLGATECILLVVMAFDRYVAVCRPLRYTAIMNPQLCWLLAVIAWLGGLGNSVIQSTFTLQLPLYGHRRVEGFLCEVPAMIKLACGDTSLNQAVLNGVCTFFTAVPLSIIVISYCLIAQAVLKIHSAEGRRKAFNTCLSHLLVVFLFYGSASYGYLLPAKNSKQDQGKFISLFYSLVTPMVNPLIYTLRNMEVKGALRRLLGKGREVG
Method in brief: as §1

OR2F1 = test system: OR2F1
Chain of OR2F1 (as listed by the source): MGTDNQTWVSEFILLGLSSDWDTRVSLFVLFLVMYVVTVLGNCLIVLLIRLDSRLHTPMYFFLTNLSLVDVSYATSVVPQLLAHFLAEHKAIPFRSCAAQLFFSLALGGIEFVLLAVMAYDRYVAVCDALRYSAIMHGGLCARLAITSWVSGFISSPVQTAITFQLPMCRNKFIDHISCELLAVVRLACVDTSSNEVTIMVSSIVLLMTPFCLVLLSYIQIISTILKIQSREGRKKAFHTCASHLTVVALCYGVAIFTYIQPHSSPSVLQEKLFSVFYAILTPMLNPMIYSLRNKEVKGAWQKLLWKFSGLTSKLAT
Method in brief: as §1

OR2C3 [4] = test system: T12, OR2C3
T12 sequence (whole entry): T1 sequence (whole entry) with T20A, P68S, L289V
Method in brief: as §1

OR2C3 [5] = test system: T13, OR2C3; remark: listed apart in the source
T13 sequence (whole entry): T1 sequence (whole entry) with P68S
Method in brief: as §1

OR2D2 S148P I163T M202T = test system: T14, OR2D2 S148P I163T M202T
T14 sequence (whole entry): T2 sequence (whole entry) with S148P, I163T, M202T
Method in brief: as §1

OR2D3 R155W = test system: T15, OR2D3 R155W
T15 sequence (whole entry): T3 sequence (whole entry) with R155W
Method in brief: as §1

OR2G2 L167P R236G = test system: T16, OR2G2 L167P R236G
T16 sequence (whole entry): T6 sequence (whole entry) with L167P, R236G
Method in brief: as §1

OR2G3 I289V = test system: T17, OR2G3 I289V
T17 sequence (whole entry): T7 sequence (whole entry) with I289V
Method in brief: as §1

Measured: odorant receptor agonist call

CCCCC(S)C(C)CO (configuration not stated)
inactive: OR2C3 (Homo sapiens) | OR2D2 (Homo sapiens) | OR2D3 (Homo sapiens) | OR2F1 (Homo sapiens) | OR2F2 (Homo sapiens) | OR2G2 (Homo sapiens) | OR2G3 (Homo sapiens) | OR2G6 (Homo sapiens) | OR2H1 (Homo sapiens) | OR2H2 (Homo sapiens)

CC(C)(C)C1CCCCC1OCCCCO (configuration not stated)
inactive: OR2G2 (Homo sapiens)

CC1CCCCCCCCCCCCC(=O)C1 (configuration not stated)
inactive: OR2C3 (Homo sapiens) | OR2D2 (Homo sapiens) | OR2D3 (Homo sapiens) | OR2F1 (Homo sapiens) | OR2F2 (Homo sapiens) | OR2G2 (Homo sapiens) | OR2G3 (Homo sapiens) | OR2G6 (Homo sapiens) | OR2H1 (Homo sapiens) | OR2H2 (Homo sapiens)

CCCCCCCCS
active: OR2C1 [1] | OR2C1 [2] | OR2C1 [3]

O=C([O-])C[SH2+]
inactive: OR2C1 [3] | OR2F1

Cc1occc(=O)c1OC(=O)C(C)C
active: OR2G2 (Homo sapiens)

CC1=NC(C)C(C)S1 (configuration not stated)
inactive: OR2C3 [4] | OR2C3 [5] | OR2D2 (Homo sapiens) | OR2D2 S148P I163T M202T | OR2D3 (Homo sapiens) | OR2D3 R155W | OR2F1 (Homo sapiens) | OR2F2 (Homo sapiens) | OR2G2 (Homo sapiens) | OR2G2 L167P R236G | OR2G3 (Homo sapiens) | OR2G3 I289V | OR2G6 (Homo sapiens) | OR2H1 (Homo sapiens) | OR2H2 (Homo sapiens)
